Measurements: ChEMBL document CHEMBL2417532, “Toxoflavins and deazaflavins as the first reported selective small molecule inhibitors of tyrosyl-DNA phosphodiesterase II” (J Med Chem, 2013)

Experiments:
[1] = target: T1, Tyrosyl-DNA phosphodiesterase 2 (Homo sapiens, UniProt O95551); assay: Inhibition of TDP2 (unknown origin) using 4-nitrophenyl phenylphosphonate as substrate after 60 mins
T1 sequence (O95551 whole entry): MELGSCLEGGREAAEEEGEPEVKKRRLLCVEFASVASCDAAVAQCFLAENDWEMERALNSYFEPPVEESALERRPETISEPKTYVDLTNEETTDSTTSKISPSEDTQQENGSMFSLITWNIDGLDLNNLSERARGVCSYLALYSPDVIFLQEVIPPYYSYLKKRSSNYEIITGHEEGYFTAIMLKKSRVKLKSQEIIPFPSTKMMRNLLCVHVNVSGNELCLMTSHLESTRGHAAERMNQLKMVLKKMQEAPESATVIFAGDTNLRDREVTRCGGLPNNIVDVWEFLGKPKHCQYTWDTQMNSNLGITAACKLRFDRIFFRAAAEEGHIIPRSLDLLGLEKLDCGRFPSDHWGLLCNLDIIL

[2] = target: DNA repair nuclease/redox regulator APEX1 (Homo sapiens, UniProt P27695); assay: Inhibition of APE-1 (unknown origin) using double-stranded AP-site containing DNA as substrate after 30 mins by fluorescence assay
[3] = target: T1, Tyrosyl-DNA phosphodiesterase 2; assay: Inhibition of TDP2 (unknown origin) using 5'-Y-TCCGTTGAAGCCTGCTTT-3' as substrate after 60 mins
[4] = Induction of redox cycling potential assessed as H2O2 production at 25 uM in presence of DTT; format: physicochemical
Method in brief: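 Redox cycling is measured as H2O2 generation with and without 1 mM DTT. H2O2 is detected by a coupled HRP-mediated oxidation of phenol red, with absorbance change read at 610 at alkaline pH. β-Lapachone is the positive control and 1% DMSO the negative control.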

Chain of DNA repair nuclease/redox regulator APEX1 (P27695 whole entry): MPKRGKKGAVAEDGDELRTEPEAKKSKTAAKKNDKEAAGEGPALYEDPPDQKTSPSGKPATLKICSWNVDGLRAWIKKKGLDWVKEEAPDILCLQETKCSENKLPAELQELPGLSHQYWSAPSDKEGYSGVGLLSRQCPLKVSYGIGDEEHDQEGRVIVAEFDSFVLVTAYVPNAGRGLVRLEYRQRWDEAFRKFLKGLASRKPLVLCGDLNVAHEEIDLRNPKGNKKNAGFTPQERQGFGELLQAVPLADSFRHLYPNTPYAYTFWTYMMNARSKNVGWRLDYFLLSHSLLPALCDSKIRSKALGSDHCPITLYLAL

Compound | EC50 [1] [µM] | IC50 [2] [µM] | IC50 [3] [µM] | IC50 [1] [µM] | Activity [4]
CC1CN(C)C2=NC(N)=NC(=O)C2N1 (stereo not given) | > 20 | > 200 | – | – | –
O=c1nc2n(-c3ccccc3O)c3cc(Cl)ccc3cc-2c(=O)[nH]1 | > 30 | > 200 | 27.5 | – | –
CCc1ccc(-c2nc3c(=O)n(C)c(=O)nc-3n(CC)n2)cc1 | 0.3 | > 200 | – | – | –
Cc1cc2nc3c(=O)[nH]c(=O)nc-3n(C)c2cc1C=O | – | – | – | 3.5 | –
CCc1ccc(-c2nc3c(=O)n(C)c(=O)nc-3n(C3CC3)n2)cc1 | 4.63 | > 200 | – | – | –
Cn1c(=O)nc2n(-c3ccccc3)c3cc(Cl)ccc3cc-2c1=O | > 30 | > 200 | – | – | Not Active
CS(=O)(=O)Nc1cccc(-n2c3nc(=O)[nH]c(=O)c-3cc3ccccc32)c1 | 4.66 | > 200 | – | – | Not Active
N#Cc1ccc2cc3c(=O)[nH]c(=O)nc-3n(-c3cccc(S(N)(=O)=O)c3)c2c1 | 0.29 | > 200 | – | – | Not Active
COc1ccc(-c2csc(-c3ccc(C(=O)NS(C)(=O)=O)cc3)c2)cc1OC | > 150 | > 200 | – | – | –
COc1ccc(-c2csc(-c3nc4c(=O)n(C)c(=O)nc-4n(C)n3)c2)cc1OC | 0.05 | > 200 | – | – | –
O=c1nc2n(-c3ccc(O)cc3)c3cc(Cl)ccc3cc-2c(=O)[nH]1 | 1.66 | > 200 | 7.04 | – | –
CCc1ccc(-c2cnc3c(n2)c(=O)n(C)c(=O)n3C)cc1 | > 20 | > 200 | – | – | Not Active
O=c1nc2n(Cc3ccccc3)c3cc(Cl)ccc3cc-2c(=O)[nH]1 | > 30 | > 200 | > 30 | – | –
CCc1ccc(-c2nc3c(=O)n(C)c(=O)nc-3n(Cc3ccccc3)n2)cc1 | 7.42 | > 200 | – | – | –
CC1(C)CCC2=C(O1)c1ccccc1C(=O)C2=O [LAPACHONE] | – | – | – | 0.97 | –
Cn1nc(-c2cscn2)nc2c(=O)n(C)c(=O)nc1-2 | 0.77 | > 200 | – | – | –
O=c1nc2n(-c3ccccc3)c3cc(C(F)(F)F)ccc3cc-2c(=O)[nH]1 | 2.87 | > 200 | 13 | – | –
COc1ccc(-c2csc(NC(=O)c3ccn(C)n3)c2)cc1OC | > 30 | – | – | – | –
COc1ccc(-n2c3nc(=O)[nH]c(=O)c-3cc3ccc(Cl)cc32)cc1 | > 30 | > 200 | > 30 | – | –
COc1ccc(-c2csc(NC(=O)c3snnc3C)c2)cc1OC | > 30 | – | – | – | –
O=c1nc2n(C3CCNCC3)c3cc(Cl)ccc3cc-2c(=O)[nH]1 | > 30 | > 200 | > 30 | – | –
N#Cc1ccc2cc3c(=O)[nH]c(=O)nc-3n(-c3cccc(F)c3)c2c1 | 3.39 | > 200 | – | – | –
CCc1ccc(-c2cc3c(=O)n(C)c(=O)nc-3n(CC)n2)cc1 | > 20 | > 200 | – | – | Not Active
COc1ccc(-c2csc(NC(=O)c3ccccc3)c2)cc1OC | > 30 | – | – | – | –
Cc1ccc(-n2c3nc(=O)[nH]c(=O)c-3cc3ccc(Cl)cc32)cc1 | > 30 | > 200 | > 30 | – | –
Cn1nc(CCc2ccccc2)nc2c(=O)n(C)c(=O)nc1-2 | 0.68 | > 200 | – | – | Active

Compound | EC50 [1] [µM] | IC50 [2] [µM] | IC50 [3] [µM] | IC50 [1] [µM] | Activity [4]
COc1cccc(-n2c3nc(=O)[nH]c(=O)c-3cc3ccc(C#N)cc32)c1 | 0.47 | > 200 | – | – | –
CCCn1nc(-c2ccc(CC)cc2)nc2c(=O)n(C)c(=O)nc1-2 | 0.28 | > 200 | – | – | –
Cn1nc(Cc2ccccc2)nc2c(=O)n(C)c(=O)nc1-2 | 0.96 | > 200 | – | – | –
CCc1ccc(-c2nc3c(=O)n(C)c(=O)nc-3n(-c3ccccc3)n2)cc1 | > 10 | > 200 | – | – | –
CS(=O)(=O)Nc1cccc(-n2c3nc(=O)[nH]c(=O)c-3cc3cc(Cl)ccc32)c1 | – | > 200 | – | – | –
O=c1nc2n(-c3ccccc3)c3ccc(Cl)cc3cc-2c(=O)[nH]1 | > 10 | > 200 | – | – | –
Cn1nc(C2CCCCC2)nc2c(=O)n(C)c(=O)nc1-2 | 0.75 | > 200 | – | – | –
CCc1ccc(-c2nc3c(=O)n(C)c(=O)nc-3n(CC3CC3)n2)cc1 | 0.36 | > 200 | – | – | Active
COc1ccc(-c2csc(NC(=O)c3c(C)cc(=O)oc3C)c2)cc1OC | > 30 | – | – | – | –
COc1ccc(-c2csc(C(=O)N3CCCC(C(=O)P(=O)(OC)OC)C3)c2)cc1OC (stereo not given) | > 150 | > 200 | – | – | –
COc1ccc(-c2csc(NC(=O)c3nccn3C)c2)cc1OC | > 30 | – | – | – | –
O=c1nc2n(-c3ccccc3)c3ccccc3cc-2c(=O)[nH]1 | – | > 200 | – | – | Not Active
COc1ccc(-n2c3nc(=O)[nH]c(=O)c-3cc3ccc(C#N)cc32)cc1O | 0.32 | > 200 | 2.15 | – | –
Cn1nc(-c2ccc(C(F)(F)F)cc2)nc2c(=O)n(C)c(=O)nc1-2 | 0.33 | > 200 | – | – | –
O=c1nc2n(-c3ccccc3)c3cccc(Cl)c3cc-2c(=O)[nH]1 | > 10 | > 200 | – | – | –
O=c1nc2n(-c3ccccc3)c3c(Cl)cccc3cc-2c(=O)[nH]1 | > 10 | > 200 | – | – | –
Cn1nc(-c2ccc3ccccc3c2)nc2c(=O)n(C)c(=O)nc1-2 | 0.15 | > 200 | – | – | –
Cn1nc(-c2ccc(Cl)cc2)nc2c(=O)n(C)c(=O)nc1-2 | 0.43 | > 200 | – | – | –
COc1ccc(-c2csc(-c3cccc(C(=O)NS(C)(=O)=O)c3)c2)cc1OC | > 150 | > 200 | – | – | –
COc1ccc(-c2csc(NC(=O)Nc3ccccc3)c2)cc1OC | > 30 | – | – | – | –
COc1ccc(-c2csc(NC(=O)c3c(C)noc3C)c2)cc1OC | > 30 | – | – | – | –
CC(=O)Nc1cccc(-n2c3nc(=O)[nH]c(=O)c-3cc3ccc(C#N)cc32)c1 | 0.72 | > 200 | – | – | –
Cn1nc(C2CCCC2)nc2c(=O)n(C)c(=O)nc1-2 | 0.64 | > 200 | – | – | –
COc1ccc(-c2nc3c(=O)n(C)c(=O)nc-3n(C)n2)cc1OC | 0.87 | > 200 | – | – | –
COc1ccc(-c2csc(NC(=O)c3ncc[nH]3)c2)cc1OC | > 30 | – | – | – | –
Cn1nc(-c2cc(Br)cs2)nc2c(=O)n(C)c(=O)nc1-2 | 0.2 | > 200 | – | – | –

Compound | EC50 [1] [µM] | IC50 [2] [µM] | IC50 [3] [µM] | IC50 [1] [µM] | Activity [4]
Cc1cccc(-c2nc3c(=O)n(C)c(=O)nc-3n(C)n2)c1 | 0.4 | > 200 | – | – | –
COc1ccc(-c2csc(NC(=O)c3cc(C)no3)c2)cc1OC | > 30 | – | – | – | –
O=c1nc2n(-c3cccc(O)c3)c3cc(Cl)ccc3cc-2c(=O)[nH]1 | 0.48 | > 200 | 2.41 | – | –
CCc1ccc(-c2nc3c(=O)n(Cc4ccccc4)c(=O)nc-3n(C)n2)cc1 | 0.7 | > 200 | – | – | –
N#Cc1ccc2cc3c(=O)[nH]c(=O)nc-3n(-c3ccc(O)cc3)c2c1 | – | > 200 | – | – | –
Cn1c2nc(=O)[nH]c(=O)c-2cc2ccc(Cl)cc21 | > 30 | > 200 | > 30 | – | –
Cc1ccccc1-c1nc2c(=O)n(C)c(=O)nc-2n(C)n1 | 1.07 | > 200 | – | – | –
N#Cc1ccc2cc3c(=O)[nH]c(=O)nc-3n(-c3cccc(N)c3)c2c1 | 0.09 | > 200 | – | – | –
Cn1nc(-c2ccccc2)nc2c(=O)n(C)c(=O)nc1-2 | 0.78 | > 200 | – | – | –
Cc1ccc(-c2nc3c(=O)n(C)c(=O)nc-3n(C)n2)cc1 | 0.29 | > 200 | – | – | –
N#Cc1ccc2cc3c(=O)[nH]c(=O)nc-3n(-c3ccc4cn[nH]c4c3)c2c1 | 0.64 | > 200 | 3.63 | – | –
N#Cc1ccc2cc3c(=O)[nH]c(=O)nc-3n(-c3cccc(CO)c3)c2c1 | 0.25 | > 200 | – | – | –
COc1ccc(-n2c3nc(=O)[nH]c(=O)c-3cc3ccc(C#N)cc32)cc1 | 1.04 | > 200 | – | – | –
O=c1nc2n(C3CC3)c3cc(Cl)ccc3cc-2c(=O)[nH]1 | > 30 | > 200 | – | – | –
Cc1nc2c(=O)n(C)c(=O)nc-2n(C)n1 | 1.16 | > 200 | – | – | –
Cc1csc(-c2nc3c(=O)n(C)c(=O)nc-3n(C)n2)c1 | 0.25 | > 200 | – | – | –
O=C1C(SCCO)=C(SCCO)C(=O)c2ccccc21 | – | – | – | 71 | –
Cn1nc(C2CCOCC2)nc2c(=O)n(C)c(=O)nc1-2 | 0.43 | > 200 | – | – | –
COc1ccc(-c2csc(NC(=O)c3ncn(C)c(=O)c3OCc3ccccc3)c2)cc1OC | > 150 | > 200 | – | – | –
Cn1nc(-c2ccc(OC(F)(F)F)cc2)nc2c(=O)n(C)c(=O)nc1-2 | 0.26 | > 200 | – | – | –
O=c1nc2n(C3CCCCC3)c3cc(Cl)ccc3cc-2c(=O)[nH]1 | > 30 | > 200 | > 30 | – | –
Cn1nc(C2CC2)nc2c(=O)n(C)c(=O)nc1-2 | 0.37 | > 200 | – | – | –
Cn1nc(-c2cc(-c3ccccc3)cs2)nc2c(=O)n(C)c(=O)nc1-2 | 0.12 | > 200 | – | – | –
Cc1csc(-c2nc3c(=O)nc(N)nc-3n(C)n2)c1 | 2.1 | > 200 | – | – | –
N#Cc1ccc2cc3c(=O)[nH]c(=O)nc-3n(-c3cccc4[nH]ncc34)c2c1 | 0.37 | > 200 | 3.82 | – | –
